Results reported in ChEMBL document CHEMBL1781898, “Orally active achiral N-hydroxyformamide inhibitors of ADAM-TS4 (aggrecanase-1) and ADAM-TS5 (aggrecanase-2) for the treatment of osteoarthritis” (Bioorg Med Chem Lett, 2011).

Key:
[1] = target: Matrix metalloproteinase-9 (Homo sapiens, UniProt P14780); experiment: Inhibition of recombinant human MMP-9 assessed as substrate cleavage after 20 hrs by fluorescence assay
Procedure, shortened: (§1)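 Enzyme inhibition IC50s derived from at least six measurements, standard errors normally <5% within an assay; a standard compound run to keep assay-to-assay variability within twofold.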

[2] = target: T1, A disintegrin and metalloproteinase with thrombospondin motifs 5 (Homo sapiens, UniProt Q9UNA0); experiment: Inhibition of ADAMTS-5 assessed as substrate cleavage after 16 hrs by fluorescence assay; procedure, shortened: as §1
T1 sequence (Q9UNA0 whole entry): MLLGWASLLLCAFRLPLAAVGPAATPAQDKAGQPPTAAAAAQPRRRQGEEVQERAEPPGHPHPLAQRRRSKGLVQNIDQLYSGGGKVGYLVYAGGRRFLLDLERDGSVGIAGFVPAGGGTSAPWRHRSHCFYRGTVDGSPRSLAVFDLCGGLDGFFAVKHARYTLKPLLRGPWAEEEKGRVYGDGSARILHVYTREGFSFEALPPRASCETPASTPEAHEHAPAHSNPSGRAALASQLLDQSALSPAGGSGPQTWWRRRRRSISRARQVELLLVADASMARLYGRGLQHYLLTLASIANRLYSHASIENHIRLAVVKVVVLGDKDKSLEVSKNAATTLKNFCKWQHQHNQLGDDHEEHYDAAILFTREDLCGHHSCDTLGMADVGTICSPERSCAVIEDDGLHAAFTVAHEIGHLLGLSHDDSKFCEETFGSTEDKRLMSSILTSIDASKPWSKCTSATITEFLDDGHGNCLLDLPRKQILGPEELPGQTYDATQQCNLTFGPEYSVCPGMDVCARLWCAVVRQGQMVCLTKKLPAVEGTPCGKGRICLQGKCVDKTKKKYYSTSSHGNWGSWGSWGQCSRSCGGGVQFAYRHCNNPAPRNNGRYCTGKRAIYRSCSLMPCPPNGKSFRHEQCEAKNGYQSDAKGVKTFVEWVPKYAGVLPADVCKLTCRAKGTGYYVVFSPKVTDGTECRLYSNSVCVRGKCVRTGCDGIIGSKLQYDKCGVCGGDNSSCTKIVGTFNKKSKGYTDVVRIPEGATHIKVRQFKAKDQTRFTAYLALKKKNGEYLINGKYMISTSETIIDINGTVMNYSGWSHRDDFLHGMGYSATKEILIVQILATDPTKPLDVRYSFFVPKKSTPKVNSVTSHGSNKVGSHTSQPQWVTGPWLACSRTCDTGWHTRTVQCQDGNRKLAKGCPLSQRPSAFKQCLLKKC

[3] = Volume of distribution at steady state in rat at 2 mg/kg, iv and 3 to 10 mg/kg, po; type: ADME, organism-based; conditions: in vivo, read-out: Vdss
[4] = Volume of distribution at steady state in mouse; type: ADME, organism-based; conditions: in vivo, read-out: Vdss
Cytochrome P450 1A2 = target: T2, Cytochrome P450 1A2 (Homo sapiens, UniProt P05177); experiment: Inhibition of CYP1A2; type: ADME
T2 sequence (P05177 whole entry): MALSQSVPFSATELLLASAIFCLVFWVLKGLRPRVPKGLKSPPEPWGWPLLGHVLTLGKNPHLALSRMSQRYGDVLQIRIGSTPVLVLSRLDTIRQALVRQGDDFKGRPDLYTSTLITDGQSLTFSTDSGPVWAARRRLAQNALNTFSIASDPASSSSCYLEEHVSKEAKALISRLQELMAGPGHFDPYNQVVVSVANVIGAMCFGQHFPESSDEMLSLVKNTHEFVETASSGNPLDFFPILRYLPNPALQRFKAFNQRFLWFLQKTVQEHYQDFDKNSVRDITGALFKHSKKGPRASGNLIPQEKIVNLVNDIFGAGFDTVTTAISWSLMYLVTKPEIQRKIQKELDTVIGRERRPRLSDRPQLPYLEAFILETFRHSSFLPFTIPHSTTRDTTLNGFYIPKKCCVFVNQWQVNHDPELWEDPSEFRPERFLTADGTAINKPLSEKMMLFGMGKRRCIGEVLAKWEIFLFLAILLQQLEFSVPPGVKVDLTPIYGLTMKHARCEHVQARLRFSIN
Procedure, shortened: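 Inhibition of cytochrome P450 isoforms 1A2, 2C9, 2C19, 2D6 and 3A4, reported as pIC50.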

[5] = Clearance in rat at 2 mg/kg, iv and 3 to 10 mg/kg, po; type: ADME, organism-based; conditions: in vivo
[6] = Intrinsic clearance in human hepatocytes measured per million cells; type: ADME, cell-based, Liver, Hepatocyte
Procedure, shortened: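 Human hepatocyte metabolism; intrinsic clearance expressed as μL/min/10⁶ cells, reported as mean of six separate experiments.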

[7] = Free drug level in rat; type: ADME, organism-based; conditions: in vivo

Sequence of Matrix metalloproteinase-9 (P14780 whole entry): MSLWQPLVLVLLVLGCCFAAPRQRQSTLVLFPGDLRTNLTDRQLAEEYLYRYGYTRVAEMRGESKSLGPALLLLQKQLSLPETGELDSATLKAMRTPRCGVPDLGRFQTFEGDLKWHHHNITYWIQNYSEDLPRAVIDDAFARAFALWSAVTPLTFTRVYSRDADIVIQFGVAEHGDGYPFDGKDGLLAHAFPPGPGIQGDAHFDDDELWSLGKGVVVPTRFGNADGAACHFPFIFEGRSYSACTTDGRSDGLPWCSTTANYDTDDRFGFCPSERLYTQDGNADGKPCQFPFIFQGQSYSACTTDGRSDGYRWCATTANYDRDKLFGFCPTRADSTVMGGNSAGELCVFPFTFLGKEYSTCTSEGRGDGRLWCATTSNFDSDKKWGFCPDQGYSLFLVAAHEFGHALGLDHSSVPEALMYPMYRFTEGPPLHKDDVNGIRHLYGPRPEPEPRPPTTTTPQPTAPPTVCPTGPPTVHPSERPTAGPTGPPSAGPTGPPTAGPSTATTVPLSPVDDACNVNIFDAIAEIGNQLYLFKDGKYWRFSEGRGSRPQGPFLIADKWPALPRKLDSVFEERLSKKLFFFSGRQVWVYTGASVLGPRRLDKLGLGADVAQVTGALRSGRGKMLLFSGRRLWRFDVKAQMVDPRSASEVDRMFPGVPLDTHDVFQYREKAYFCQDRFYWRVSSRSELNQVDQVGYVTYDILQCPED

- IC50 [1]: > 25000 nM
- IC50 [2]: 860 nM
- Vd [3]: 3 L/kg
- Vd [4]: 2.5 L/kg
- inhibition (INH) (Cytochrome P450 1A2): Not Active
- clearance [5]: 24 mL/min/kg
- hepatocyte CLint [6]: < 2 µL/min/1e6 cells
- fraction unbound [7]: > 0.5
SMILES: Cc1noc(C)c1CCC1CCN(S(=O)(=O)CC2(N(O)C=O)CCOCC2)CC1
